Experiments:
[1] = Partition coefficient (logP); assay type: physicochemical; conditions: octanol/water; read-out: logP
In short: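 Lipophilicity was measured by reversed-phase HPLC. Mobile phase was methanol/0.005 M phosphate buffer pH 4 (60/40) with 0.1% SDS and 0.1 M NaClO4, at 23.0 ± 0.5 °C, with UV detection at 205 nm.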

[2] = Selectivity quotient (DAP125/HR75); # means very high (estimated); assay type: functional
In short: (§1)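 Male Wistar rats (280–360 g), urethane-anesthetized (1.25 g/kg ip), breathing spontaneously. Femoral artery pressure gave diastolic pressure; subcutaneous needle ECG gave heart rate and RαT interval (R onset to T apex), analyzed every 30 s. Femoral vein infusion at 0.1 mL/min, concentration raised tenfold every 10 min (3 doses). ED75/ED125 (25% change from predrug) were geometric means; quotients DAP125/HR75 and RαT125/HR75.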

Rattus norvegicus [3] = organism: Rattus norvegicus; assay: Score point for the selectivity versus additional effect R&T interval.; assay type: functional
Cavia porcellus [4] = organism: Cavia porcellus; assay: In vitro activity in guinea pig atria as the functional refractory period (FRP), which is the shortest interval between a double stimulus causing a double contraction.
In short: (§2)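 Isolated guinea pig atria in oxygenated buffer at 35 °C. Right atria beat spontaneously; left atria were paced at 2 Hz with 1 ms rectangular pulses and isometric contractions were recorded. Cumulative concentration–response curves were run with up to five concentrations. EC75/EC125 is the concentration giving a 25% decrease/increase from the predrug value, reported as the geometric mean of individual ECs.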

Cavia porcellus [5] = organism: Cavia porcellus; assay: Selectivity quotient (F75/SR75); assay type: functional
In short: (§3)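 Atrial selectivity quotients were calculated from the guinea pig atrial EC values as F75/SR75 and FRP125/SR75.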

Cavia porcellus [6] = organism: Cavia porcellus; assay: Score value indicates selectivity versus the decrease in force of contraction; assay type: functional
Cavia porcellus [7] = organism: Cavia porcellus; assay: In vitro activity in guinea pig atria was measured as rate of spontaneously beating right atrium (SR) which reflects the activity of the sinus node; assay type: functional; conditions: Cardiac atrium; in short: as §2
Rattus norvegicus [8] = organism: Rattus norvegicus; assay: Score value indicates desire effect on heart rate; assay type: functional
Rattus norvegicus [9] = assay: In vivo activity in anesthetized rat was measured as the R alpha T-interval of the rat ECG which reflects the time from ventricular excitation to recovery; assay type: functional, Cardiac ventricle
In short: (§4)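 Male Wistar rats (280–360 g) under urethane (1.25 g/kg ip), intubated and breathing spontaneously. Femoral arterial pressure was recorded with needle-electrode ECG, analysed every 30 s. Compound was given by continuous femoral-vein infusion at 0.1 mL/min, with concentration raised tenfold every 10 min (3 doses). ED75/ED125 is the dose giving a 25% decrease/increase from the predrug value, reported as the geometric mean of individual EDs.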

Cavia porcellus [10] = organism: Cavia porcellus; assay: Score value indicates decrease of the sinus rate; assay type: functional
Rattus norvegicus [11] = assay: In vivo activity in anesthetized rat was measured as heart rate which provides information on in vivo bradycardic activity; assay type: functional; in short: as §4
Cavia porcellus [12] = organism: Cavia porcellus; assay: Selectivity quotient (FRP125/SR75); assay type: functional; in short: as §3
Cavia porcellus [13] = organism: Cavia porcellus; assay: Score point for the selectivity versus additional effect FRP.; assay type: functional
Rattus norvegicus [14] = organism: Rattus norvegicus; assay: Score value indicates selectivity against the undesired effect on diastolic blood pressure; assay type: functional, Artery
Cavia porcellus [15] = organism: Cavia porcellus; assay: Sum of the scores of decrease of the sinus rate and selectivity versus the decrease in force of contraction; assay type: functional
Rattus norvegicus [16] = organism: Rattus norvegicus; assay: Total score (SS)
Rattus norvegicus [17] = organism: Rattus norvegicus; assay: Selectivity quotient (R&T125/HR75)
Cavia porcellus [18] = organism: Cavia porcellus; assay: In vitro activity in guinea pig atria was measured as the peak force of contraction (F) of a stimulated left atrium; assay type: functional; conditions: Cardiac atrium; in short: as §2
[19] = Selectivity quotient (R&T125/HR75); # # means very low (estimated); assay type: functional; in short: as §1
Rattus norvegicus [20] = organism: Rattus norvegicus; assay: Selectivity quotient (DAP125/HR75)
[21] = Selectivity quotient (FRP125/SR75); # # means very low (estimated); assay type: functional

| Structure (SMILES) | logP [1] | Selectivity quotient [2] | Score (Rattus norvegicus [3]) | EC125 (Cavia porcellus [4]) | Selectivity quotient (Cavia porcellus [5]) | Score (Cavia porcellus [6]) | EC75 (Cavia porcellus [7]) | Score (Rattus norvegicus [8]) | ED125 (Rattus norvegicus [9]) | Score (Cavia porcellus [10]) | ED75 (Rattus norvegicus [11]) | Selectivity quotient (Cavia porcellus [12]) | Score (Cavia porcellus [13]) | Score (Rattus norvegicus [14]) | Score (Cavia porcellus [15]) | total score (SS) (Rattus norvegicus [16]) | Selectivity quotient (Rattus norvegicus [17]) | EC75 (Cavia porcellus [18]) | Selectivity quotient (Rattus norvegicus [20]) | other results |
| --- | --- | --- | --- | --- | --- | --- | --- | --- | --- | --- | --- | --- | --- | --- | --- | --- | --- | --- | --- | --- |
| C1CCC2(C1)C1CN(CC3CC3)CC2CN(CC2CC2)C1 [TEDISAMIL] | 4.19 | # | 4 | 0.76 µM | 37.6 | 0 | 1.3 µM | 5 | 2.5 µM/kg | 5 | 5.3 µM/kg | 0.56 | 3 | 0 | 5 | 5 | 0.47 | 49 µM | – | – |
| CCCCCCN1CC2CN(CCCCCC)CC(C1)C2(CC)CCCC (centres undefined) | 8.26 | – | 6 | 1.27 µM | 2.32 | -4 | 0.6 µM | 0 | 4 µM/kg | 6 | – | 2.12 | 2 | -3 | 2 | -3 | – | 1.39 µM | 1 | Selectivity quotient [19]: very low |
| CCCCCCN1CC2CC(CN(C)C2)C1 | 3.18 | – | 5 | 1.4 µM | 1 | -5 | – | 1 | 8.4 µM/kg | 0 | 46 µM/kg | – | 6 | -3 | -5 | -2 | 0.18 | 83.8 µM | 1 | Selectivity quotient [21]: very low |
| CCC1(C)C2CN(CC3CCCCC3)CC1CN(CC1CCCCC1)C2 (centres undefined) | 6.65 | # | 3 | 0.68 µM | 0.76 | -6 | 6.2 µM | 4 | 5.5 µM/kg | 3 | – | 0.11 | 5 | 0 | -3 | 4 | 0.5 | 4.69 µM | – | – |
